From ChEMBL document CHEMBL5724801, “EUbOPEN Chemogenomics Library - Multiplex” (2024)
Several values for one entry are separate records, joined by “and”; a condition that tells them apart may be missing. Identical values can stand only once.

Tested on: Fibroblast
Assay: Multiplex assay against human fibroblast
Type: toxicity, cell-based
Procedure, shortened: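 At seeding, live cells were stained with Hoechst33342, BioTracker Green Microtubule Cytoskeleton Dye, MitoTracker Red and Annexin V Alexa Fluor 680. After compound addition they were imaged on a CQ1 microscope at 37°C and 5% CO2, and CellPathfinder machine-learning gating sorted them into Hoechst high-intensity objects or normal cells, with normal cells further split into healthy, pyknosed or fragmented nuclei and pyknosed cells into mitotic or apoptotic. Tubulin, mitochondrial-mass and membrane-permeability phenotypes are given as per cents of cells with healthy nuclei.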

[1] = 12 h, 1 µM, compound concentration 1 uM
[2] = 12 h, 10 µM, compound concentration 10 uM
[3] = 24 h, 1 µM, compound concentration 1 uM
[4] = 24 h, 10 µM, compound concentration 10 uM
[5] = 48 h, 1 µM, compound concentration 1 uM
[6] = 48 h, 10 µM, compound concentration 10 uM

## C[C@H](NC(=O)c1c(C(F)F)nn(C)c1Oc1cccc(C(F)(F)F)c1)c1ccc(C(=O)O)cc1 [PALUPIPRANT]
[1]
  Population Apoptotic (%): 26% and 24%
  Population Fragmented Nuclei (%): 29% and 23%
  Population Healthy Nuclei (%): 57% and 52%
  Population Hoechst High Intensity Objects (%): 5% and 6%
  Population Membrane Permeable-Phenotype (%): 0% and 11%
  Population Mitochondria Different-Phenotype (%): 4% and 6%
  Population Mitotic Cells (%): 73% and 75%
  Population Normal (%): 94% and 93%
  Population Pyknosed Nuclei (%): 12% and 23%
  Population Tubulin-Different-Phenotype (%): 23% and 55%
  Total Cell Count: 187 and 148
[2]
  Population Apoptotic (%): 45% and 35%
  Population Healthy Nuclei (%): 70% and 35%
  Population Mitochondria Different-Phenotype (%): 6% and 13%
  Population Mitotic Cells (%): 55% and 64%
  Population Normal (%): 97% and 85%
  Population Pyknosed Nuclei (%): 16% and 22%
  Population Tubulin-Different-Phenotype (%): 45% and 60%
  Total Cell Count: 126 and 149
[3]
  Population Apoptotic (%): 40% and 42%
  Population Fragmented Nuclei (%): 32% and 26%
  Population Healthy Nuclei (%): 58% and 53%
  Population Hoechst High Intensity Objects (%): 5% and 7%
  Population Membrane Permeable-Phenotype (%): 1% and 8%
  Population Mitochondria Different-Phenotype (%): 4% and 5%
  Population Mitotic Cells (%): 60% and 57%
  Population Normal (%): 94% and 92%
  Population Pyknosed Nuclei (%): 8% and 20%
  Total Cell Count: 178 and 141
[4]
  Population Apoptotic (%): 60% and 38%
  Population Fragmented Nuclei (%): 18% and 40%
  Population Healthy Nuclei (%): 62% and 42%
  Population Hoechst High Intensity Objects (%): 5% and 10%
  Population Mitochondria Different-Phenotype (%): 7% and 3%
  Population Mitotic Cells (%): 39% and 61%
  Population Normal (%): 94% and 89%
  Population Pyknosed Nuclei (%): 18% and 17%
  Population Tubulin-Different-Phenotype (%): 35% and 51%
  Total Cell Count: 131 and 138
[5]
  Population Apoptotic (%): 53%
  Population Fragmented Nuclei (%): 34% and 30%
  Population Healthy Nuclei (%): 57% and 50%
  Population Hoechst High Intensity Objects (%): 11% and 3%
  Population Membrane Permeable-Phenotype (%): 0% and 4%
  Population Mitochondria Different-Phenotype (%): 4%
  Population Mitotic Cells (%): 46%
  Population Normal (%): 88% and 96%
  Population Pyknosed Nuclei (%): 7% and 19%
  Population Tubulin-Different-Phenotype (%): 29% and 53%
  Total Cell Count: 184 and 147
[6]
  Population Apoptotic (%): 73% and 60%
  Population Fragmented Nuclei (%): 20% and 45%
  Population Healthy Nuclei (%): 60% and 45%
  Population Hoechst High Intensity Objects (%): 4% and 13%
  Population Membrane Permeable-Phenotype (%): 1% and 10%
  Population Mitochondria Different-Phenotype (%): 8% and 6%
  Population Mitotic Cells (%): 26% and 40%
  Population Normal (%): 95% and 86%
  Population Pyknosed Nuclei (%): 18% and 9%
  Population Tubulin-Different-Phenotype (%): 46% and 50%
  Total Cell Count: 130 and 122

## COc1cc(OC2CCN(C(C)=O)CC2)ccc1C(=O)N1CCC(N2C(=O)OCc3ccccc32)CC1
[1]
  Population Apoptotic (%): 41% and 40%
  Population Fragmented Nuclei (%): 12% and 29%
  Population Healthy Nuclei (%): 64% and 52%
  Population Hoechst High Intensity Objects (%): 5% and 3%
  Population Membrane Permeable-Phenotype (%): 2% and 0%
  Population Mitochondria Different-Phenotype (%): 5% and 3%
  Population Mitotic Cells (%): 58% and 59%
  Population Normal (%): 94% and 96%
  Population Pyknosed Nuclei (%): 22% and 17%
  Population Tubulin-Different-Phenotype (%): 32% and 34%
  Total Cell Count: 157 and 159
[2]
  Population Apoptotic (%): 52% and 37%
  Population Healthy Nuclei (%): 73% and 40%
  Population Hoechst High Intensity Objects (%): 3% and 6%
  Population Membrane Permeable-Phenotype (%): 0% and 2%
  Population Mitochondria Different-Phenotype (%): 6% and 10%
  Population Mitotic Cells (%): 48% and 62%
  Population Normal (%): 96% and 93%
  Population Pyknosed Nuclei (%): 16% and 28%
  Population Tubulin-Different-Phenotype (%): 54% and 56%
  Total Cell Count: 161 and 134
[3]
  Population Apoptotic (%): 63% and 48%
  Population Fragmented Nuclei (%): 19% and 28%
  Population Healthy Nuclei (%): 63% and 51%
  Population Hoechst High Intensity Objects (%): 1%
  Population Membrane Permeable-Phenotype (%): 0% and 5%
  Population Mitochondria Different-Phenotype (%): 4% and 3%
  Population Mitotic Cells (%): 36% and 51%
  Population Normal (%): 98%
  Population Pyknosed Nuclei (%): 17% and 19%
  Population Tubulin-Different-Phenotype (%): 32% and 31%
  Total Cell Count: 170 and 155
[4]
  Population Apoptotic (%): 36% and 43%
  Population Fragmented Nuclei (%): 13% and 34%
  Population Healthy Nuclei (%): 74% and 48%
  Population Hoechst High Intensity Objects (%): 7%
  Population Membrane Permeable-Phenotype (%): 1% and 3%
  Population Mitochondria Different-Phenotype (%): 7% and 10%
  Population Mitotic Cells (%): 63% and 56%
  Population Normal (%): 92%
  Population Pyknosed Nuclei (%): 11% and 17%
  Population Tubulin-Different-Phenotype (%): 39% and 70%
  Total Cell Count: 172 and 145
[5]
  Population Apoptotic (%): 40% and 58%
  Population Fragmented Nuclei (%): 14% and 32%
  Population Healthy Nuclei (%): 70% and 52%
  Population Hoechst High Intensity Objects (%): 7% and 3%
  Population Membrane Permeable-Phenotype (%): 0% and 4%
  Population Mitochondria Different-Phenotype (%): 5% and 4%
  Population Mitotic Cells (%): 59% and 41%
  Population Normal (%): 92% and 96%
  Population Pyknosed Nuclei (%): 14% and 15%
  Population Tubulin-Different-Phenotype (%): 35% and 43%
  Total Cell Count: 160 and 163
[6]
  Population Apoptotic (%): 57% and 56%
  Population Healthy Nuclei (%): 79% and 51%
  Population Hoechst High Intensity Objects (%): 5% and 3%
  Population Membrane Permeable-Phenotype (%): 0% and 3%
  Population Mitochondria Different-Phenotype (%): 13% and 10%
  Population Mitotic Cells (%): 42% and 43%
  Population Normal (%): 94% and 96%
  Population Pyknosed Nuclei (%): 9% and 12%
  Population Tubulin-Different-Phenotype (%): 51% and 69%
  Total Cell Count: 155 and 134
